# High-throughput results (PubChem)
# FAS-TE inh – FAS thioesterase domain inhibitors, primary screen, biochemical, fluorescence intensity, uHTS. Fatty acid synthase (Homo sapiens), P49327. actives 0.67% (n = 360,000). recombinant FAS-TE, OMFH fluorogenic substrate, fluorescence endpoint. inhibition, % at 15 µM. AID 602261, 2012;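 active = compounds whose normalised, plate-corrected inhibition of enzyme fluorescence in the single-dose primary screen is 50% or more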
# LMPTP block – LMPTP phosphatase inhibitors, primary screen, biochemical, fluorescence intensity, uHTS; AID 651560, 2012; Low molecular weight phosphotyrosine protein phosphatase (Homo sapiens), P24666; recombinant LMPTP-A, OMFP fluorogenic substrate; inhibition, % at 20 µM; actives 0.22% (n = 360,000);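 active = compounds that cut the enzyme signal by at least half of the control window in the single-dose screen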
#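 Test system – LMPTP-A enzyme · Amount – LMPTP-A at 0.625 nM final in the reaction · Buffer or medium – Bis-Tris pH 6.0, DTT, detergent · Reagent – OMFP 400 µM · Doses – single 20 µM dose · Schedule – reaction 50 min, room temperature, dark · Detection – fluorescence intensity of OMFP turnover product · Evaluation – percent inhibition versus substrate-only and uninhibited controls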
# STEP inh – STEP phosphatase inhibitors, primary screen, biochemical, fluorescence intensity, uHTS | Tyrosine-protein phosphatase non-receptor type 5 (Homo sapiens), P54829 | recombinant STEP, OMFP fluorogenic substrate | inhibition, % at 20 µM | actives 0.25% (n = 360,000) | AID 588621, 2011;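 active = inhibition at 20 µM, scaled per plate between control wells, above about 37%, limit read from the data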
#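 Test system: STEP tyrosine phosphatase / Reagent: OMFP at 25 µM / Doses: 20 µM, 1% DMSO / Read-out: percent inhibition scaled to no-enzyme and uninhibited-enzyme controls, plate-pattern corrected / Detection: FITC-channel fluorescence of OMFP product / Medium: Bis-Tris buffer pH 6.0, 2.5 mM DTT, 0.005% Tween 20 / Schedule: 20 min at room temperature, dark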
# Scp-1 inhibitor – Scp-1 phosphatase inhibitors, primary screen, biochemical, colorimetric, uHTS; Carboxy-terminal domain RNA polymerase II polypeptide A small phosphatase 1 (Homo …; Recombinant Scp1, phosphopeptide, malachite green phosphate absorbance; inhibition, % at 20 µM; actives 0.88% (n = 340,000); AID 493091, 2011;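 active = inhibition above about 50% at 20 µM, limit read from the data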
#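 Test system: SCP-1 phosphatase catalytic domain, residues 76-261; measured by: colorimetric phosphate reagent with accelerator and stabiliser, absorbance at 630 nm; timing: enzyme reaction 45 min at room temperature, colour 5 min, stabilisation 30 min; also added: Phosphorylated 17-residue peptide substrate; compound dosing: one concentration, 20 µM, with 1.0% DMSO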
# SUMO1 PPI mod – modulators of SUMO1 protein-protein interactions, primary screen, biochemical, uHTS; SUMO1 binding to a labelled peptide, TR-FRET, 1 h; actives 0.33% (n = 360,000); AID 602429, 2012; inhibition, % at 20 µM; Small ubiquitin-related modifier 1 (Homo sapiens), P63165; in the data active = inhibition above about 37%
# Scp-1 conf – Scp-1 phosphatase inhibitors, retest, confirmation, biochemical, colorimetric, single concentration; shares compounds with Scp-1 inhibitor; recombinant SCP-1 catalytic domain, phosphate release, malachite green absorbance; inhibition, % at 20 µM; actives 61% (n = 2,500); AID 540281, 2011
# Scp-1 MG ctr – colorimetric readout interference by compounds, confirmation, artefact control for Scp-1 inhibitor project, biochemical, single concentration; shares compounds with Scp-1 inhibitor; Colorimetric interference counterscreen, malachite green absorbance 630 nm; apparent inhibition (interference), % at 20 µM; 2,500 tested, under 10 active; AID 540313, 2011;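 also: compounds added after enzyme reaction finished so only phosphate colour detection is probed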
# Scp1 DSF – Scp-1 binding by thermal shift, confirmation, orthogonal assay for Scp-1 inhibitor project, biophysical, differential scanning fluorimetry; shares compounds with Scp-1 inhibitor; Recombinant SCP1, Sypro Orange thermal shift Tm; thermal shift relative to vanadate control, % at 40 µM; actives 25% (n = 1,500); AID 540329, 2011;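 active = substances whose mean melting-temperature shift, as a percentage of the reference inhibitor's shift, reaches about 5.3%, limit read from the data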
# Hits are given with their value; – = inactive; · = no result given; ! = not confirmed by another sample. Only some compounds are listed: those with a hit (about 1.9% of all), similar ones and a draw of the others.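 The calls were made as follows, unless noted: active = inhibition of at least 30% at 20 µM; inactive = the rest.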
SMILES,FAS-TE inh,LMPTP block,STEP inh,Scp-1 inhibitor,SUMO1 PPI mod,Scp-1 conf,Scp-1 MG ctr,others
CN(C)c1ccc(/C=C2\C(=O)NC(=O)N(Cc3ccc(F)cc3)C2=O)cc1,–,–,–,–,–,·,·,
CC(C)C[C@H]1COc2cc(N3CCN(C)CC3)ccc2S(=O)(=O)N1,–,–,·,·,–,·,·,
O=C(COC(=O)c1cc(Br)cc(Br)c1O)NC12CC3CC(CC(C3)C1)C2,–,–,–,·,–,·,·,
COC(=O)C1=C(c2ccc(OCc3ccccc3)cc2)C[C@@H]2CC[C@H]1N2C(=O)NCc1ccc([N+](=O)[O-])cc1,–,–,–,68,–,–,–,
CCOC(=O)[C@]12Cc3cc(C)ccc3[C@H]1N(CCC(=O)OC)C(=O)c1ccccc12,–,–,·,·,–,·,·,
Cc1ccc(N2C(=O)NC(=O)/C(=C/c3ccc(-c4ccc(C(=O)O)c(Cl)c4)o3)C2=O)cc1,–,–,–,58,–,55,–,Scp1 DSF=–
C[N+]1(C)C2CCC1CC(OC(=O)c1c[nH]c3ccccc13)C2 (stereo not drawn),–,–,–,54,–,–,–,
CCOC(=O)[C@]12Cc3ccccc3[C@H]1N(C(C)C)C(=O)c1ccccc12,–,–,·,·,–,·,·,
COc1ccc(/C=C2\C(=O)NC(=S)N(C)C2=O)cc1C,–,–,95,100,72,70,–,Scp1 DSF=–
O=P(/C=C1\OCc2ccccc21)(Oc1ccccc1)Oc1ccccc1,·,–,·,·,–,·,·,
Cc1cc(/C=C2\C(=O)NC(=O)N(c3cccc(F)c3)C2=O)c(C)n1-c1ccc(C(=O)O)c(Cl)c1,–,–,–,51,–,58,–,Scp1 DSF=–
O=C1NC(=O)N(Cc2ccc(F)cc2)C(=O)/C1=C\c1ccoc1,–,–,–,64,–,·,·,
COc1ccc(C(c2nnnn2-c2ccc(OC)cc2)N2CCC(n3c(=O)[nH]c4ccccc43)CC2)cc1 (stereo not drawn),–,–,–,·,–,·,·,
O=[N+]([O-])c1ccccc1CN1CC=C(c2ccc(F)cc2)CC1,–,–,–,–,–,·,·,
c1cc2c(cc1N1CCCCC1)C1CC2CCN1 (stereo not drawn),–,–,–,–,–,·,·,
COc1ccc(-n2nnnc2C(c2cc3ccccc3o2)N2CCC(n3c(=O)[nH]c4ccccc43)CC2)cc1 (stereo not drawn),–,–,–,·,–,·,·,
Cc1ccc(N2C(=O)NC(=O)/C(=C\c3ccoc3)C2=O)cc1,–,–,–,–,–,·,·,
Cc1cc(/C=C2\C(=O)NC(=O)N(Cc3ccccc3)C2=O)c(C)n1-c1ccc(Cl)c(C(=O)O)c1,–,–,84,72,–,60,–,Scp1 DSF=8.7
O=C1NCN(c2ccccc2)C12CCN(C(c1ccnc3ccccc13)c1nnnn1-c1ccc3c(c1)OCCO3)CC2 (stereo not drawn),–,–,–,·,–,·,·,
CCOC(=O)c1c(NS(=O)(=O)c2ccccc2)n(CCCOC)c2nc3ccccc3nc12,–,–,–,–,43,·,·,
C[C@]12CCC3C(CC[C@H]4C[C@@H](O)CC[C@]34C)[C@H]1C=CC2=O (stereo partly drawn),–,–,–,56,–,–,–,
Cc1cc(/C=C2\C(=O)NC(=O)N(Cc3ccccc3Cl)C2=O)c(C)n1-c1ccc(C(=O)O)cc1,–,–,–,66,–,67,–,Scp1 DSF=–
Cc1ccccc1OP(=O)(Oc1ccccc1C)N1CCOCC1,–,–,–,·,–,·,·,
CCOC(=O)c1cccc(C2=C(CNC(=O)c3nccs3)[C@H]3CC[C@@H](C2)N3Cc2ccccc2)c1,–,–,–,·,–,·,·,
O=C1NC(=S)N(c2ccc(F)cc2)C(=O)/C1=C\c1ccoc1,–,–,42,74,75,·,·,
SMILES,FAS-TE inh,LMPTP block,STEP inh,Scp-1 inhibitor,SUMO1 PPI mod,Scp-1 conf,Scp-1 MG ctr,others
Cc1c(P(=S)(c2ccccc2)c2ccccc2)[n+]2ccccc2n1C,–,–,–,68,–,–,–,
COc1ccc(-n2nnnc2C(CCc2ccccc2)N2CCC3(CC2)C(=O)NCN3c2ccccc2)cc1 (stereo not drawn),–,–,–,·,–,·,·,
CNC(=O)OCc1n(C)cc[n+]1C,–,–,–,55,–,–,–,
O=C1C(=O)c2ccccc2-c2ccccc21,–,51,36,–,–,·,·,
CC(C)CNc1c2c(nc3ccccc13)CCC2,–,–,–,–,39,·,·,
C[N+]12CCC(CC1)C(=C(c1ccccc1)c1ccccc1)C2,–,–,–,94,–,78,–,Scp1 DSF=–
NC(N)=N/N=C/c1ccc(N(c2ccccc2)c2ccccc2)cc1,–,–,–,–,100,·,·,
Nc1c(C(=O)NCC2CCCO2)c2nc3ccccc3nc2n1Cc1ccco1 (stereo not drawn),–,–,–,–,–,·,·,
COc1ccc(NC2Oc3cc4c(cc3C(c3cc(OC)c(OC)c(OC)c3)C2C)OCO4)cc1 (stereo not drawn),–,–,–,–,–,·,·,
O=C(NN=Cc1ccc(N(CCCl)CCCl)cc1)c1cccc([N+](=O)[O-])c1,–,–,–,93,–,72,–,Scp1 DSF=–
C[C@]12CCC3C(CC[C@H]4C[C@@H](O)CC[C@]34C)C1CC[C@@H]2OC(=O)[C@H](N)CCCCN (stereo partly drawn),–,–,–,–,–,·,·,
Clc1ccc(C2NCCc3[nH]cnc32)cc1 (stereo not drawn),–,–,–,–,41,·,·,
COc1ccc(CN2CCNCC2)c(OC)c1OC,–,–,–,99!,–,95,–,Scp1 DSF=–
O=C1CC=C2C3CC4N(CCC45c4cc(O)c(O)cc4N1C25)CC3=CCBr (stereo not drawn),–,77,84,–,111,·,·,
Nc1c(C(=O)NC2CCCC2)c2nc3ccccc3nc2n1CC1CCCO1 (stereo not drawn),–,–,–,–,41,·,·,
O=C(NN=Cc1ccc(N(CCCl)CCCl)cc1)c1cccnc1,–,–,–,–,–,·,·,
O=c1[nH]c(O)c(/C=C2/C=CC(c3cc(Cl)ccc3Cl)=N2)c(=O)[nH]1,–,–,–,–,57,–,–,
Cc1ccc(-n2c(C)cc(/C=C3/C(=O)NC(=O)N(Cc4ccco4)C3=O)c2C)cc1,–,–,–,–,–,·,·,
Cc1ccsc1/C=C1\C(=O)NC(=S)N(C)C1=O,–,–,–,–,–,·,·,
